The target of test [1] is T1, Rap guanine nucleotide exchange factor 4 (Homo sapiens, UniProt Q8WZA2). In words: Competitive inhibition of Epac2 using fluorescent nucleotide analog 8-NBD-cAMP by fluorescence analysis.
Target sequence in this assay (Q8WZA2 whole entry): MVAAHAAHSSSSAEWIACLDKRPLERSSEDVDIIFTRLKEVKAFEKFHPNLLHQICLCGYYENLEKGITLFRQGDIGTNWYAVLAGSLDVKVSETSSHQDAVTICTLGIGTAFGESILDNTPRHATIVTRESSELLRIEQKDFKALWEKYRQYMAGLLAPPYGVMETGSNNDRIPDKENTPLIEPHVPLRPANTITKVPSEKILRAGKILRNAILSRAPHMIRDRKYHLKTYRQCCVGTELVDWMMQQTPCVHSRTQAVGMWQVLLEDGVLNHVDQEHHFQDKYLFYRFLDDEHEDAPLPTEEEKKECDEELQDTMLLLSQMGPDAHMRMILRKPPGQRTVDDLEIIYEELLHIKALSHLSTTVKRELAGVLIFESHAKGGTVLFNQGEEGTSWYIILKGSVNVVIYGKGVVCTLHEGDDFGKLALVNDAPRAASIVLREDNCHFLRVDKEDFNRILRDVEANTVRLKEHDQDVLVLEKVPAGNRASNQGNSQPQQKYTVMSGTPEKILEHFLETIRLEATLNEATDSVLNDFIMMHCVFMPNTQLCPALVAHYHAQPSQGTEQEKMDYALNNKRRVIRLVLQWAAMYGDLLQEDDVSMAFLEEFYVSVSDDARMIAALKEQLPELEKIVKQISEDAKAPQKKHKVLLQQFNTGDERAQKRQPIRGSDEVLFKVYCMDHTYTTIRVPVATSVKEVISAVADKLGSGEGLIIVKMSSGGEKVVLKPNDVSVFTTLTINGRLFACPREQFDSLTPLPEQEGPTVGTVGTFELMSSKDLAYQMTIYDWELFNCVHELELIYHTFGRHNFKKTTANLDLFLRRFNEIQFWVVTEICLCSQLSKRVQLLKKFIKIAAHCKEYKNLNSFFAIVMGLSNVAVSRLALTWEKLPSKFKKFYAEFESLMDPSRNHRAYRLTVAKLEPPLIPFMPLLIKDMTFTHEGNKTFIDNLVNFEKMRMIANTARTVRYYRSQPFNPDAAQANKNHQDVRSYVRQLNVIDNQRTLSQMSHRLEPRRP
A short description of test [2]: Inhibition of PKA type1 activation at 25 uM.
A short description of test [3]: Inhibition of PKA type2 activation at 25 uM.
Test [4] deals with T2, Rap guanine nucleotide exchange factor 3 (Homo sapiens) (UniProt O95398).
T2 sequence (whole entry): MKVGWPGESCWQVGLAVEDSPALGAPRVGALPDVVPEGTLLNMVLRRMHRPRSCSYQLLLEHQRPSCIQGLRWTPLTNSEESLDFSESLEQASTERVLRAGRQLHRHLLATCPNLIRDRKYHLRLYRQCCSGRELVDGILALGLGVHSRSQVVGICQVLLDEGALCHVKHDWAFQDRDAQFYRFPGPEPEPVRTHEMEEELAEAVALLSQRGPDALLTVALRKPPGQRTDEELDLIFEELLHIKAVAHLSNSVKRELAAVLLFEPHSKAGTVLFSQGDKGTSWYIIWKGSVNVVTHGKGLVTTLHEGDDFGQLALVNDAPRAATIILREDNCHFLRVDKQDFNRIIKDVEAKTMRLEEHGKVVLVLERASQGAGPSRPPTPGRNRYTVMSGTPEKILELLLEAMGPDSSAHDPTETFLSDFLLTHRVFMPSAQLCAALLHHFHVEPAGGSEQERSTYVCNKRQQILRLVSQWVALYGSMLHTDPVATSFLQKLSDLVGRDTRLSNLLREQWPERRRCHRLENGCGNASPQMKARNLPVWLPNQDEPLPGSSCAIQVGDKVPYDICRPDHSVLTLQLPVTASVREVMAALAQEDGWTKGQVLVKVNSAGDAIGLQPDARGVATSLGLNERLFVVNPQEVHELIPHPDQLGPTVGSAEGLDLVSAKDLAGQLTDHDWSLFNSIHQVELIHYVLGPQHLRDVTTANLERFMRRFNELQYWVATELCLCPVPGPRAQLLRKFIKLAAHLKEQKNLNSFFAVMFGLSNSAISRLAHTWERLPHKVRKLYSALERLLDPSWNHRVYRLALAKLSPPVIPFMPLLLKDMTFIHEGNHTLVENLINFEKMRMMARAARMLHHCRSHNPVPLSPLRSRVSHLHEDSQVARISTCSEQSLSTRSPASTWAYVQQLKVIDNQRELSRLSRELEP
In words: Inhibition of Epac1 at 25 uM in presence of equal molar concentration of cAMP.

Test [5] addresses T1, Rap guanine nucleotide exchange factor 4. As to the kind of experiment: Inhibition of Epac2 at 25 uM in presence of equal molar concentration of cAMP.
Target sequence in this assay (Q8WZA2 whole entry, looked up): as the sequence (Q8WZA2 whole entry) above
Test [6] has the same target. As to the kind of experiment: Inhibition of cAMP-mediated recombinant Epac2 GEF activity at 25 uM by fluorescence analysis in presence of cAMP.
Target sequence in this assay (Q8WZA2 whole entry, looked up): as the sequence (Q8WZA2 whole entry) above
The target in test [7] is T2, Rap guanine nucleotide exchange factor 3 (Homo sapiens). As to the kind of experiment: Inhibition of recombinant Epac1-mediated Rap1-GDP exchange activity at 25 uM by fluorescence analysis in presence of cAMP.
Test [8] shares this target. As to the kind of experiment: Inhibition of recombinant Epac1-mediated Akt phosphorylation at T308 expressed in 007-AM-stimulated HEK293 cells at 10 uM administered 5 mins prior to 007-AM by Western blot analysis. The test is classed as cell-based. A digest of the protocol: (§1)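 HEK293/Epac1 or HEK293/Epac2 cells were pretreated, or not, with 10 μM antagonist for 5 min. They were then stimulated with 10 μM 007-AM, the membrane-permeable Epac-selective agonist. Cell lysates were immunoblotted with PKB antibodies specific for phospho-Ser473 and phospho-Thr308.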
Background: A western blot detects proteins with antibodies after separation by electrophoresis.

The target is the same in test [9]. In words: Inhibition of recombinant Epac1-mediated Akt phosphorylation at S473 expressed in 007-AM-stimulated HEK293 cells at 10 uM administered 5 mins prior to 007-AM by Western blot analysis. The test is classed as cell-based. A digest of the protocol: as §1
The target of test [10] is T1, Rap guanine nucleotide exchange factor 4. In words: Inhibition of recombinant Epac2-mediated Akt phosphorylation at T308 expressed in 007-AM-stimulated HEK293 cells at 10 uM administered 5 mins prior to 007-AM by Western blot analysis. The test is classed as cell-based. In outline:
as §1
Target sequence in this assay (Q8WZA2 whole entry, looked up): as the sequence (Q8WZA2 whole entry) above

Test [11] has the same target. In words: Inhibition of recombinant Epac2-mediated Akt phosphorylation at S473 expressed in 007-AM-stimulated HEK293 cells at 10 uM administered 5 mins prior to 007-AM by Western blot analysis. The test is classed as cell-based. A digest of the protocol:
as §1
Target sequence in this assay (Q8WZA2 whole entry, looked up): as the sequence (Q8WZA2 whole entry) above

The source made the active and inactive calls. No cut-off for these calls is given here.

Usually IC50 stands for the concentration that gives 50% inhibition.

In turn, `N#Cc1c(C2CCCCC2)nc(Nc2ccccc2)[nH]c1=O` returned a 50% inhibitory concentration (IC50) in test [1] above 300 µM.

Regarding `O=S(=O)(NCCNC/C=C/c1ccc(Br)cc1)c1cccc2cnccc12`, the inhibition result in test [2] and in test [3] was “Active” each time.

Regarding `Cc1cc(C)c(NC(=O)CSc2nc(C3CCCCC3)c(C#N)c(=O)[nH]2)c(C)c1`, the IC50 in [1] is above 300 µM.

In the case of `Cc1ccc(C)c(CSc2nc(C3CCN(C)CC3)c(C#N)c(=O)[nH]2)c1`, the half-inhibitory concentration (IC50) in [1] was 127 µM.

`N#Cc1c(C2CCCCC2)nc(SCC(=O)Nc2ccccc2)[nH]c1=O` showed an IC50 in [1] above 300 µM.

In turn, `Cc1ccc(CSc2nc(C3CCCCC3)c(C#N)c(=O)[nH]2)c(C)c1` registered a half-inhibitory concentration (IC50) in test [1] of 15.7 µM.

`Cc1cc(C)cc(CSc2nc(C3CCCCC3)c(C#N)c(=O)[nH]2)c1` came in with an IC50 in test [1] of 7 µM.

In test [1], `Cc1ccc(C)c(CSc2nc(C3CCNCC3)c(C#N)c(=O)[nH]2)c1` registered a half-inhibitory concentration (IC50) above 300 µM.

For the molecule `N#Cc1c(C2CCCCC2)nc(Nc2ccc(Cl)cc2)[nH]c1=O`, the IC50 in test [1] was above 300 µM.

As to `Cc1ccc(C)c(CSc2nc(C(C)C)c(C#N)c(=O)[nH]2)c1`, the IC50 in [1] is 12.7 µM.

Take `Cc1ccc(CSc2nc(C3CCCCC3)c(C#N)c(=O)[nH]2)cc1`: the IC50 in test [1] was determined as 38.7 µM.

In test [1], `N#Cc1c(C2CCCCC2)nc(S)[nH]c1=O` had a 50% inhibitory concentration (IC50) above 300 µM.

As to `Cc1ccc(NC(=O)CSc2nc(C3CCCCC3)c(C#N)c(=O)[nH]2)cc1`, the IC50 in test [1] is above 300 µM.

With `N#Cc1c(C2CCCCC2)nc(SCC(=O)O)[nH]c1=O`, the IC50 in test [1] is above 300 µM.

In test [1], `N#Cc1c(C2CCCCC2)nc(SCc2ccccc2)[nH]c1=O` came in with a half-inhibitory concentration (IC50) of 30.5 µM.

`Cc1ccc(C)c(CSc2nc(C3CCCCC3)c(C#N)c(=O)[nH]2)c1`: the inhibition result in test [4] and in [5] was “Active” throughout. In addition, in [1], the IC50 was 8.4 µM. Also, the inhibition result in [2] and in [3] was “inactive” in each case.

With `Cc1ccc(C)c(CSc2nc(C3CCCC3)c(C#N)c(=O)[nH]2)c1`, in [1], the IC50 amounted to 5.9 µM. Moreover, the inhibition entry in test [6], in [7], in test [8], in test [9], in [10] and in test [11] was “Active” in each case. Moreover, the inhibition result in test [2] and in test [3] was “inactive” throughout.

For the molecule `Cc1cc(C)c(CSc2nc(C3CCCCC3)c(C#N)c(=O)[nH]2)c(C)c1`, the IC50 in test [1] was 11.6 µM.

For `Cc1ccc(C)c(CSc2nc(C3CC3)c(C#N)c(=O)[nH]2)c1`, in [1], the IC50 came to 4 µM. Besides, the inhibition entry in [6], in test [8], in test [9], in test [10] and in test [11] was “Active” each time. In addition, the inhibition result in [2] and in test [3] was “inactive” in each case.

Values taken from ChEMBL document CHEMBL2029310 (Bioorg Med Chem Lett, 2012).
